Laboratory results as given in ChEMBL document CHEMBL4513216, “Probing the Open Global Health Chemical Diversity Library for Multistage-Active Starting Points for Next-Generation Antimalarials” (ACS Infect Dis, 2020).

Experiment: Toxicity liver stage against HepG2, at 10uM
Format: cell-based
Parameters: test concentration 10 uM, cell line HepG2-A16-CD81EGFP
Settings: human, HepG2-A16-CD81EGFP cells; read-out: INHIBITION
Summary of the method: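 Uninfected HepG2-A16-CD81EGFP cells, 3 × 10^3 per well, 1536-well, plated on prespotted compound at 10 μM final, parasite-free screening media added to match infected plates; puromycin 10 μM positive, DMSO 0.5% negative; run in parallel with 48 h PbLuc assay at 37 °C, 5% CO2; viability by CellTiter-Glo luminescence, normalized to controls.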

SMILES | cytotoxicity at 10 µM
Cc1cnn(CC2CCCN2C(=O)c2cnc3n[nH]c(C)c3c2)c1 (stereo not given) | 8.73%
Nc1nc(CCC(=O)N2CCOC(CC3CCCCC3)C2)cs1 (stereo not given) | -9.18%
CNC(=O)C1(N2CCC[C@H]2C(=O)NC2CC2)CCCCC1 | -1.69%
CCc1nc(C)c(C(=O)N[C@@H]2c3ccccc3C[C@@H]2O)o1 | 4.57%
Cc1noc(C(C)C)c1C(=O)NCCCN1CCCCCC1=O | 1.91%
CC(Cn1cccn1)NC(=O)NCc1ccnc(OC2CCCC2)c1 (stereo not given) | -4.59%
CC(O)(CNC(=O)NCCc1ccc2c(c1)CCO2)c1ccsc1 (stereo not given) | 7.4%
COC1CCN(C(=O)Cc2csc(-c3ncccn3)n2)CC1 | -12.6%
Cc1nc(-c2ccsc2)ccc1C(=O)N1CCn2c(C)nnc2C1 | -7.83%
O=S(=O)(c1ccccc1)N1CCCCC1c1cc[nH]n1 (stereo not given) | 7.65%
COc1cccc(CN(C)C(C)C(=O)Nc2nc(C)c(C)s2)c1 (stereo not given) | 9.74%
COc1ccc(C2=C(C)C(N3CCc4ccccc4C3)=NS2(=O)=O)cc1 | -6.34%
CCC(CNc1ncnc2oc(C)nc12)Cc1ccccc1 (stereo not given) | 1.23%
CCc1ncc2c(n1)CN(C(=O)CC(C)NC(C)=O)C2 (stereo not given) | 3.6%
N#CC1COCCN1S(=O)(=O)c1ccc2c(c1)CCC2 (stereo not given) | 4.53%
O=C(c1cnccn1)N1C[C@H]2CC[C@@H](C1)N(C(=O)CCc1ccsc1)C2 | 3.24%
Cc1noc(C)c1-c1cc(C2CCNCC2)ccn1 | -16.6%
O=C(CCNC(=O)c1ccc(Cl)cc1)NCc1nc(C2CC2)no1 | 0.648%
CC1CCCCN1C(=O)COc1nc(C(C)(C)C)no1 (stereo not given) | -3.22%
Cc1c(NCc2ccccc2C#N)cccc1-n1cnnn1 | 15.4%
Cc1ccc(CN2CCN(Cc3ccncc3)CC2=O)cc1 | -5.64%
CC1(C)[C@H](Cc2cc(CN3CCCCC3)on2)C[C@@H]1NS(C)(=O)=O | 1.12%

SMILES | cytotoxicity at 10 µM
O=C(Cc1ccccc1)NC[C@H]1Cn2ccnc2CO1 | 0.148%
CN(Cc1cc[nH]n1)C(=O)c1cn(Cc2ccccc2Cl)nn1 | 7.59%
CC(=O)N1CCN(C(=O)C(C)Nc2ccc3ncsc3c2)CC1 (stereo not given) | -3.25%
Cc1cccc(C2CCCN2C(=O)CN(C)S(C)(=O)=O)c1C (stereo not given) | 12.3%
CC(C)c1nc2n(n1)CC(NCc1nnc(C3CC3)o1)CC2 (stereo not given) | -11.6%
Cc1cnn(CC2CCCN2C(=O)Cc2c(C)noc2Cl)c1 (stereo not given) | 0.471%
CN1CC[C@@H]2[C@@H](CO[C@H]2CNC(=O)c2nccn2C)C1 | -113%
CCC(NC(=O)c1cc(CC(C)C)nn1C)c1cccc(C)n1 (stereo not given) | -116%
Cc1cc(CN2C[C@@H]3COC[C@H](C(=O)N4CCCCO4)[C@@H]3C2)no1 | -77.9%
CC(CNC(=O)N1CCN(Cc2ccon2)CC1)N(C)C1CC1 (stereo not given) | -6.74%
COc1ccc2cc(C(=O)N3CCCC(n4ccnc4C)C3)[nH]c2c1 (stereo not given) | -9.74%
CCOc1ccc(N2CCCN=C2NC(=O)c2cccc(Cl)c2)cc1 | -10.1%
CCOC(=O)c1cnn(C2CCN(C(=O)CC(C)(C)C)CC2)c1N | 6.26%
O=C(N1CCOCC1)N1CC[C@@](O)(c2ccccc2)[C@H]2CCCC[C@@H]21 | -1.11%
CCSc1cc(C(=O)NCC(C)(C)N(C)C)ccn1 | -13.4%
Cc1noc(-c2ccnc(N3CCCN(C4CCOCC4)CC3)c2)n1 | -2.85%
CCn1ncc2c1CCCC2NCc1cccc2c1OCO2 (stereo not given) | -6.43%
CNc1nc2cn(CCc3ccc(F)cc3)c(=O)c-2c[nH]1 | 7.55%
CC(C)c1nnc2n1CCN(C(C(N)=O)c1ccc(F)cc1)C2 (stereo not given) | 1.54%
CN(Cc1n[nH]c2c1CCCC2)c1nc2c(c(=O)[nH]1)CCNCC2 | -20.1%
Cc1[nH]ccc1C(=O)Nc1cccc(CN2CCC(CO)CC2)c1 | -9.37%
COc1ccc(C(=O)COc2coc(CN3CCCCC3)cc2=O)cc1 | 5.12%

SMILES | cytotoxicity at 10 µM
Cc1cc(CNS(C)(=O)=O)ccc1N(C)C | -11.5%
COc1ccc(N2CCN(C(=O)CCc3n[nH]c(C)n3)CC2=O)cc1 | -0.524%
CCS(=O)(=O)N(C)CC(=O)Nc1ccc(Br)cn1 | -0.0481%
Cc1cccc(CN2CCC3(CCCN(C(=O)CN(C)C)C3)C2=O)n1 (stereo not given) | -3.49%
O=C(CCO)N1CCC2(CCc3ccc(-c4ccoc4)cc32)CC1 | 16.1%
NC(=O)c1ccc(OCC(=O)N2CCCC(n3cccn3)C2)cc1 (stereo not given) | 1.3%
CCCN(C(=O)COC)c1nc2c(s1)CCc1c-2cnn1C | 5.15%
Cc1cc2c(=O)n3c(nc2s1)CCN(C(=O)c1ccncc1)CC3 | 1.08%
CC(C(=O)NCc1ccnc(N2CCN(C)CC2)c1)S(C)(=O)=O (stereo not given) | -13.9%
N#Cc1ccccc1OCCN1CCCC(c2noc(C3CC3)n2)C1 (stereo not given) | 5.87%
Cc1c(C(=O)N2CCCC(n3nnc4cc(F)ccc43)C2)cnn1C (stereo not given) | -18.3%
COCc1noc(C2(c3ccc(OC)cc3)CCOCC2)n1 | -22.3%
O=C(Cc1ccccn1)N1CCC2(CCCN(CC3CCOCC3)C2)C1 (stereo not given) | -122%
CCOc1ccc(CN2CCN(C(=O)c3ccc(C)n3C)CC2)cc1 | 19.2%
N#Cc1cccnc1NCc1cccc(C(=O)NCC2CCCCO2)c1 (stereo not given) | 5%
Cc1ccoc1C(=O)N1CCc2ccc(=O)n(CCN(C)C)c2CC1 | 1.41%
Cc1cnn(CCCNC(=O)N2CCCCC(N3CCCC3)C2)c1 (stereo not given) | -5.97%
Cc1ccc(-c2noc([C@@H]3Cc4nc[nH]c4CN3)n2)cc1 | 0.676%
C[C@H]1CN(Cc2cccc(F)c2)C[C@@]12CCN(CC(=O)N(C)C)C2=O | -7.13%
CN(Cc1ccccc1)C1(C(=O)O)Cc2ccccc2C1 | 1.04%
N#Cc1ccccc1CN1C[C@H]2CC[C@@H](C1)N(CC1CC1)C2=O | -11.4%
Cc1nc2ccnn2c(C)c1CCC(=O)N1CCN(CCO)CC1 | -6.29%

SMILES | cytotoxicity at 10 µM
CCn1nccc1C(=O)N1CCCCC1CCc1ccc(O)cc1 (stereo not given) | 2.62%
CS(=O)(=O)NC1CCN(C(=O)c2ccc3ccccc3c2)C1 (stereo not given) | -9.14%
Fc1ccccc1CN1CCC[C@H](Cn2nnc(-c3cccs3)n2)C1 | -0.152%
Cc1ccccc1CN1C[C@@H]2COC[C@]2(CNC(=O)C2CCC2)C1 | -110%
Cc1ccc(CNC(=O)CN2C=Nc3ccccc3S2(=O)=O)s1 | 0.347%
CC(=O)N[C@@H]1CN(Cc2nccn2C)C[C@H]1c1ccc(C)cc1 | 14.1%
CC(=O)N1C[C@H]2CCCN(S(=O)(=O)c3ccc(Cl)s3)[C@H]2C1 | -2.32%
Cc1ccc(O)c(C(=O)N2CCCC2CC(=O)c2cnn(C)c2)c1 (stereo not given) | -3.81%
CCCOCC1CCN(C(=O)c2cnc(C)nc2O)C1 (stereo not given) | -3.15%
Cc1ccc(C)c(C(NC(=O)C2CC2)c2cccnc2)c1 (stereo not given) | -3.5%
Cc1ccc(CN2CCO[C@@H]3[C@@H](OCc4cccnc4)CC[C@@H]32)o1 | 8.37%
Cc1cnn(CCNCC(O)COc2c(C)ccc(C)c2C)c1 (stereo not given) | -8.78%
N#Cc1ccc(CN2CCCCC2Cn2cncn2)cc1 (stereo not given) | -1.05%
Cc1cn[nH]c1C1COCCN1C(=O)c1cc(F)ccc1F (stereo not given) | -0.658%
Cc1cncc(C(=O)N2CCCCC2c2nc[nH]n2)c1 (stereo not given) | -0.229%
CN(C)c1cc(CNC(=O)c2ccc(Br)cc2F)ccn1 | -26%
Cc1nnc(N2CCCC3(CN(Cc4nccs4)CCO3)C2)o1 (stereo not given) | 2.08%
COCCN1CCCn2c(nc(CNS(C)(=O)=O)cc2=O)C1 | -110%
Cc1ccc(CN2Cc3nnn(C)c3C(COCc3ccccc3)C2)s1 (stereo not given) | 1.58%
COCCNC(=O)CN(C)C(C)c1nc(C)no1 (stereo not given) | 0.668%
Cc1cc(C)c(S(=O)(=O)Nc2cccc3c2OCCO3)cc1C(=O)O | 5.87%
CCc1cnc(CNC(=O)NCCCO)s1 | -5.42%

SMILES | cytotoxicity at 10 µM
CCNC(=O)[C@@H]1C[C@H](NC(=O)c2cc(=O)[nH]c3ccc(C)cc23)CN1C | 7.44%
CN(CCOc1cccc(Cl)c1)Cc1nnc(C(C)(C)C)o1 | 8.65%
COc1cc(NC(=O)NCCO)ccc1N1CCOC1=O | -0.803%
O=C(CSC1CCc2ccccc2NC1=O)NC1CC1 (stereo not given) | 6.58%
Cc1cc(C2CCCN2C(=O)c2cc3c(s2)CCC3)on1 (stereo not given) | -13.4%
Cn1cc(CNCCn2cccn2)c(-c2cccnc2)n1 | -2.34%
O=C(O)c1ccnc(-c2ccnc(COc3ccc(Cl)cc3)n2)c1 | -6.67%
Cc1ccccc1-n1ccnc1S(=O)(=O)Cc1nsc(N(C)C)n1 | 2.56%
CCN(CC1CCCO1)C(=O)Nc1ccc(F)cc1OC (stereo not given) | -8.98%
Cc1nc(O)cc(C2CCCN(C(=O)CN(C)c3ccccc3)C2)n1 (stereo not given) | 12.8%
Cc1n[nH]c(C)c1NC(=O)CN(CC(O)c1ccc(F)cc1)C1CC1 (stereo not given) | -7.3%
CCc1nnc(CN(C)c2nccc(CCC(F)(F)F)n2)o1 | 7.4%
Cc1oncc1C(=O)NCC(c1ccccc1Cl)N1CCOCC1 (stereo not given) | 10.7%
O=C(NCC1CCOCC1)c1cc(-c2ccc3c(c2)CCO3)n[nH]1 | 2.63%
Cc1cccc2[nH]c(C3CCN(C(=O)c4cnc[nH]c4=O)CC3)nc12 | 2.75%
Cc1nn(C)c(Cl)c1C1CCCN1C(=O)c1ccc2c(c1)COC2 (stereo not given) | -16.1%
NC(=O)COc1cccc(C(=O)N2CCCC(n3cccn3)C2)c1 (stereo not given) | -4.86%
c1nc(CSc2nnc(C3CC3)s2)cs1 | -5.54%
Cc1noc(C)c1CCC(=O)N1CCCN(CC(N)=O)CC1 | -12.4%
Fc1ccc(CNc2ccccc2Cn2cncn2)cc1 | -0.719%
O=S(=O)(c1ccc(Cl)cc1)N1C[C@@H]2CCN[C@@H]2C1 | -1.89%
c1cnc(OCc2nnc3n2CCN(Cc2ccco2)C3)nc1 | -2.12%
